In ChEMBL document CHEMBL1165913, “Repairing faulty genes by aminoglycosides: development of new derivatives of geneticin (G418) with enhanced suppression of diseases-causing nonsense mutations” (Bioorg Med Chem, 2010):
In brackets after ≈: the same amount, converted by molar mass. Activity calls are given as the source filed them. The calls are words filed in the database; no cut-off is given here.

What was measured:
[1] = Inhibition of ribosomal activity in Spodoptera frugiperda Sf21 cells assessed as inhibition of translation after 60 mins by fluorescence assay; assay type: subcellular, Ribosome
[2] = biological target: Bacterial 70S ribosome; test: Inhibition of ribosomal activity in Escherichia coli strain B assessed as inhibition of translation after 60 mins by coupled transcription/translation assay; assay type: subcellular
How it was run: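 E. coli S30 extract for circular DNA, with pBESTluc plasmid as template. Reactions containing varying aminoglycoside concentrations incubated at 37 °C for 60 min, chilled on ice 5 min, then diluted in tris-phosphate buffer (25 mM, pH 7.8) with DTT, chelator, glycerol, Triton X-100 and BSA. Luciferase luminescence read immediately after reagent addition. IC50 fitted from at least two independent experiments.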

[3] = test system: HEK293; test: (§1) Cytotoxicity against HEK293 cells after 48 hrs by XTT assay; assay type: cell-based; conditions: human, hek293, 48 h; read-out: LC50 (the source's name)
How it was run: (§2)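 HEK-293 cells seeded overnight at 5000 cells/well in DMEM with 10% FBS, 1% pen/strep and 1% glutamine. Medium then replaced with antibiotic-free medium, aminoglycoside added at a range of concentrations, and cells incubated 48 h. Read-out by O.D. on a plate reader. Viability is the ratio of living cells treated vs untreated. LC50 fitted from concentration–response curves of at least two independent experiments. Concentrations are given as free amine.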

[4] = Cytotoxicity against HDF after 72 hrs by XTT assay; assay type: cell-based; conditions: human
How it was run: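 Primary human dermal fibroblasts isolated from adult skin. Handled as in the HEK-293 protocol (overnight seeding, antibiotic-free medium, range of aminoglycoside concentrations), but exposed for 72 h. Viability is the ratio of treated to untreated living cells by O.D. LC50 fitted from concentration–response curves of at least two independent experiments.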

[5] = test system: Ribosome; test: Induction of ribosome to readthrough in-frame renilla/firefly TGA codon transfected in rabbit reticulocyte at 5 to 20 uM after 16 hrs dual-luciferase reporter gene assay; assay type: subcellular; conditions: Oryctolagus cuniculus
[6] = test system: Ribosome; test: Induction of ribosome to readthrough in-frame renilla/firefly TGA codon transfected in rabbit reticulocyte at 200 to 600 uM after 16 hrs dual-luciferase reporter gene assay; assay type: subcellular; conditions: Oryctolagus cuniculus
[7] = test system: Ribosome; test: Induction of ribosome to readthrough in-frame UGA codon of renilla/firefly CFTR G542X nonsense mutant gene transfected in rabbit reticulocyte assessed as reduction in overall translation at 5 to 20 uM […] dual-luciferase reporter gene assay; assay type: subcellular; conditions: Oryctolagus cuniculus
[8] = test system: Ribosome; test: Induction of ribosome to readthrough in-frame UGA codon associated with renilla/firefly dystrophin R3381X nonsense mutant gene transfected in rabbit reticulocyte assessed as reduction in overall translation at 5 to 20 uM […] dual-luciferase reporter gene assay; assay type: subcellular; conditions: Oryctolagus cuniculus
[9] = as §1; assay type: cell-based; conditions: human, HEK293 cells; read-out: LC50; how it was run: as §2
[10] = test system: Ribosome; test: Induction of ribosome to readthrough in-frame UAG codon of renilla/firefly IDUA Q70X nonsense mutant gene transfected in rabbit reticulocyte assessed as reduction in overall translation at 5 to 20 uM […] dual-luciferase reporter gene assay; assay type: subcellular; conditions: Oryctolagus cuniculus
[11] = test system: Ribosome; test: Induction of ribosome to readthrough in-frame UGA codon of renilla/firefly PCDH15 R245X nonsense mutant gene transfected in rabbit reticulocyte assessed as reduction in overall translation at 5 to 20 uM […] dual-luciferase reporter gene assay; assay type: subcellular; conditions: Oryctolagus cuniculus
[12] = test system: Bacillus subtilis; test: Antibacterial activity against Bacillus subtilis ATCC 6633 by double-microdilution method; assay type: functional
How it was run: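 MIC determined by double-microdilution per NCCLS against Gram-positive B. subtilis ATCC-6633, starting at 384 µg/mL of compound. Run in triplicate (footnote says duplicates); analogous results in three separate experiments.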

[13] = test system: Ribosome; test: Induction of ribosome to readthrough in-frame UGA codon of renilla/firefly CFTR W1282X nonsense mutant gene transfected in rabbit reticulocyte assessed as reduction in overall translation at 5 to 20 uM […] dual-luciferase reporter gene assay; assay type: subcellular; conditions: Oryctolagus cuniculus
[14] = test system: Ribosome; test: Induction of ribosome to readthrough in-frame UGA codon of renilla/firefly PCDH15 R3X nonsense mutant gene transfected in rabbit reticulocyte assessed as reduction in overall translation at 5 to 20 uM […] dual-luciferase reporter gene assay; assay type: subcellular; conditions: Oryctolagus cuniculus
[15] = test system: Escherichia coli; test: Antibacterial activity against Escherichia coli R477-100 by double-microdilution method; assay type: functional
How it was run: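 MIC by two-fold broth microdilution following NCCLS guidance; tested compound started at 384 µg/mL. Each run done in triplicate, with consistent results across three separate experiments.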

[16] = Ratio of paromomycin to compound antitranslational activity against prokaryotic ribosome-mediated translation; assay type: subcellular
[17] = Ratio of gentamicin to compound antitranslational activity against prokaryotic ribosome-mediated translation; assay type: subcellular
[18] = test system: Ribosome; test: Induction of ribosome to readthrough in-frame UGA codon of renilla/firefly CFTR W1282X nonsense mutant gene transfected in HEK293 cells assessed as reduction in overall translation at 1 to 2 mM after 6 hrs dual-luciferase reporter gene assay; assay type: subcellular; conditions: Homo sapiens
[19] = test system: HEK293; test: Ratio of compound LC50 to gentamicin LC50 for HEK293 cells; assay type: ADME, cell-based; conditions: human
How it was run: (§3)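 HEK-293 cells seeded 5000/well overnight in DMEM with 10% FBS, 1% pen/strep, 1% glutamine; medium replaced without antibiotics, aminoglycosides added at varying concentrations for 48 h; OD read on plate reader. Viability as living cells treated versus untreated; LC50 from concentration–response fits of at least two independent experiments; ratios relative to reference drug LC50.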

[20] = test system: Ribosome; test: Induction of ribosome to readthrough in-frame UAG codon of renilla/firefly IDUA Q70X nonsense mutant gene transfected in HEK293 cells assessed as reduction in overall translation at 1 to 2 mM after 6 hrs dual-luciferase reporter gene assay; assay type: subcellular; conditions: Homo sapiens
[21] = test system: HEK293; test: Ratio of geneticin to compound activity for induction of ribosome to readthrough in-frame UGA codon of renilla/firefly CFTR W1282X nonsense mutant gene transfected in HEK293 cells at 0.1 to 0.7 mM after 6 hrs dual-luciferase reporter gene assay; assay type: subcellular; conditions: Homo sapiens
[22] = Ratio of compound LC50 to geneticin LC50 for HEK293 cells; assay type: ADME, cell-based; conditions: human; how it was run: as §3
[23] = test system: Ribosome; test: Induction of ribosome to readthrough in-frame UGA codon of renilla/firefly PCDH15 R3X nonsense mutant gene transfected in HEK293 cells assessed as reduction in overall translation at 1 to 2 mM after 6 hrs dual-luciferase reporter gene assay; assay type: subcellular; conditions: Homo sapiens

| Compound | IC50 [1] [µM] | IC50 [2] [nM] | Activity [5] | inhibition [7] [%] | inhibition [8] [%] | CC50 at 48 h [9] [mM] | inhibition [10] [%] | inhibition [11] [%] | MIC [12] [µM] | inhibition [13] [%] | inhibition [14] [%] | MIC [15] [µM] | further results |
| --- | --- | --- | --- | --- | --- | --- | --- | --- | --- | --- | --- | --- | --- |
| GENTAMICIN [listing 1 of 2 here] | 62 | 28 | – | – | – | – | – | – | – | – | – | – | CC50 [3]: 2.5 mM; CC50 ([4]; hdf, 72 h, read-out: LC50 (the source's name)): 3.8 mM |
| N[C@H]1[C@@H](O[C@H]2[C@H](O)[C@@H](O)[C@H](N)C[C@@H]2N)O[C@H](CO)[C@@H](O)[C@@H]1O | – | – | Active | – | – | – | – | – | – | – | – | – | Activity [6]: Active |
| NCC[C@H](O)C(=O)N[C@@H]1C[C@H](N)[C@@H](O[C@H]2O[C@H](CO)[C@@H](O)[C@H](O)[C@H]2N)[C@H](O)[C@H]1O | – | – | Active | – | – | – | – | – | – | – | – | – | Activity [6]: Active |
| C[C@H](O)[C@H]1O[C@H](O[C@H]2[C@H](O[C@@H]3O[C@H](CN)[C@@H](O)[C@H]3O)[C@@H](O)[C@H](N)C[C@@H]2N)[C@H](N)[C@@H](O)[C@@H]1O | – | 1130 | – | 10 | 10 | 25.8 | 10 | 10 | 42 (≈ 19.7 µg/mL) | 10 | 10 | – | – |
| GENTAMICIN [listing 2 of 2 here] | – | – | – | – | – | – | – | – | < 0.75 | – | – | 6 | – |
| NC[C@H]1O[C@@H](O[C@@H]2[C@@H](O)[C@H](N)C[C@H](N)[C@H]2O[C@H]2O[C@H](CO)[C@@H](O)[C@H](O)[C@H]2N)[C@H](O)[C@@H]1O | 31 | 460 | – | 10 | 10 | 21.4 | 10 | 10 | 100 (≈ 45.4 µg/mL) | 10 | 10 | 790 (≈ 359 µg/mL) | Ratio [16]: 10; Ratio [17]: 10 |
| C[C@H](O)[C@H]1O[C@H](O[C@H]2[C@H](O)[C@@H](O)[C@H](NC(=O)[C@@H](O)CCN)C[C@@H]2N)[C@H](N)[C@@H](O)[C@@H]1O | – | – | Active | – | – | – | – | – | – | – | – | – | – |
| CN[C@@H]1[C@@H](O)[C@@H](O[C@@H]2[C@@H](O)[C@H](O[C@H]3O[C@H]([C@@H](C)O)[C@@H](O)[C@H](O)[C@H]3N)[C@@H](N)C[C@H]2N)OC[C@]1(C)O [GENETICIN] | – | 8.9 | – | – | – | 1.3 | – | – | < 1.25 | – | – | 9 (≈ 4.47 µg/mL) | CC50 at 72 h ([4]; HDF cells, read-out: LC50): 2 mM |
| C[C@H](O)[C@H]1O[C@H](O[C@H]2[C@H](O[C@@H]3O[C@H](CN)[C@@H](O)[C@H]3O)[C@@H](O)[C@H](NC(=O)[C@@H](O)CCN)C[C@@H]2N)[C@H](N)[C@@H](O)[C@@H]1O | 2.8 | 980 | – | 50 | 50 | 7 | 50 | 50 | 70 (≈ 39.9 µg/mL) | 50 | 50 | 556 (≈ 317 µg/mL) | inhibition [18]: Active; Ratio [19]: 2.8; inhibition [20]: Active; Ratio [21]: 2; selectivity ratio [22]: 5; inhibition [23]: Active |
| C[C@H](O)[C@H]1O[C@H](O[C@H]2[C@H](O)[C@@H](O)[C@H](N)C[C@@H]2N)[C@H](N)[C@@H](O)[C@@H]1O | – | – | Active | – | – | – | – | – | – | – | – | – | Activity [6]: Active |
| NCC[C@H](O)C(=O)N[C@@H]1C[C@H](N)[C@@H](O[C@H]2O[C@H](CO)[C@@H](O)[C@H](O)[C@H]2N)[C@H](O[C@@H]2O[C@H](CN)[C@@H](O)[C@H]2O)[C@H]1O | 24 | 160 | – | 10 | 10 | 6.1 | 10 | 10 | 70 (≈ 38.9 µg/mL) | 10 | 10 | 588 (≈ 327 µg/mL) | Ratio [16]: 10; inhibition [18]: Active; inhibition [20]: Active; Ratio [17]: 10; inhibition [23]: Active |
